Reference: ChEMBL document CHEMBL1123293, “Potent vasopressin antagonists lacking the proline residue at position 7” (J Med Chem, 1986)

Key:
[1] = biological target: Vasopressin V2 receptor (Sus scrofa) (UniProt P32307); assay: Affinity for vasopressin V2-receptor of porcine renal medullary membrane; assay type: tissue-based; details: Renal medulla
Summary of the method: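 Porcine renal medullary membrane preparation; displacement of [³H]LVP binding. K_bind calculated from the IC50 by the competitive-inhibition relation Kb = IC50/(1 + L/K_D), with K_D taken as the dissociation constant of [³H]LVP.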

[2] = biological target: Vasopressin V2 receptor (Sus scrofa, UniProt P32307); assay: Inhibition of LVP stimulated adenylate cyclase activity in pig kidney medullary membrane; assay type: functional, cell membranes
Chain of Vasopressin V2 receptor (P32307 whole entry): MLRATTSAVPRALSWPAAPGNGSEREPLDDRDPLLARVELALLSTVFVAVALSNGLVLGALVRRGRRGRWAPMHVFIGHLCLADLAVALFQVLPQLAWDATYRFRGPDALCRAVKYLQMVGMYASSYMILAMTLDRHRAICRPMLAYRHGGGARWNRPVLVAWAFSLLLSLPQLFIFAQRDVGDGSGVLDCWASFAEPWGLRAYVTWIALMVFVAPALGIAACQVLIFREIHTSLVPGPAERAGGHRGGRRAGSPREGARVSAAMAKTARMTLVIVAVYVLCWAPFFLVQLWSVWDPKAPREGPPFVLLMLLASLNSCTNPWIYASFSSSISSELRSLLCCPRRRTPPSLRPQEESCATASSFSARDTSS
Summary of the method: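 LVP-stimulated adenylate cyclase in pig kidney medullary membranes. The inhibition constant K_i was derived from the competitive-inhibition equation. Values are the mean of triplicate determinations.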

[3] = tested on: Rattus norvegicus; assay: Dose required to decrease urine osmolality in rats from the hydropenic levels (~1500 mOsm/kg of H20) 300 mOsm/kg H20; assay type: functional
Summary of the method: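 Male rats were deprived of food and water overnight to give a stable hydropenic state (urine osmolality ~1500 mOsm/kg H₂O). Rats were kept in metabolism cages, four per cage, and given vehicle or one of four doses. Urine volume and osmolality were measured. ED (µg/kg) to lower Uosm to 300 mOsm/kg H₂O was averaged from one to three dose-response curves per peptide.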

Chain of Vasopressin V2 receptor (Sus scrofa) (P32307 whole entry): as above

Row | SMILES | K bind [1] [nM] | other results
1 | CCOc1ccc(C[C@@H]2NC(=O)CC3(CCCCC3)SSC[C@H](C(=O)N3CCC[C@H]3C(=O)N[C@@H](CCCN=C(N)N)C(N)=O)NC(=O)[C@@H](CC(N)=O)NC(=O)[C@H](C(C)C)NC(=O)[C@@H](Cc3ccccc3)NC2=O)cc1 | 12 | –
2 | CCOc1ccc(C[C@@H]2NC(=O)CC3(CCCCC3)SSC[C@H](C(=O)N3CCC[C@H]3C(=O)N[C@@H](CCCN=C(N)N)C(=O)NCC(N)=O)NC(=O)[C@@H](CC(N)=O)NC(=O)[C@H](C(C)C)NC(=O)[C@@H](Cc3ccccc3)NC2=O)cc1 | 12 | –
3 | CCOc1ccc(C[C@H]2NC(=O)CC3(CCCCC3)SSC[C@@H](C(=O)N[C@@H](CCCNC(=N)N)C(N)=O)NC(=O)[C@H](CCN)NC(=O)[C@H](C(C)C)NC(=O)[C@H](Cc3ccccc3)NC2=O)cc1 | – | Ki [2]: 2.5 nM
4 | CCOc1ccc(C[C@@H]2NC(=O)CC3(CCCCC3)SSC[C@H](C(=O)N[C@H](CCCN=C(N)N)C(N)=O)NC(=O)[C@@H](CCN)NC(=O)[C@H](C(C)C)NC(=O)[C@@H](Cc3ccccc3)NC2=O)cc1 | 4.4 | –
5 | CCOc1ccc(C[C@H]2NC(=O)CC3(CCCCC3)SSC[C@@H](C(=O)N3CCC[C@H]3C(=O)N[C@@H](CCCN=C(N)N)C(N)=O)NC(=O)[C@H](CC(N)=O)NC(=O)[C@H](C(C)C)NC(=O)[C@H](Cc3ccccc3)NC2=O)cc1 | – | ED300 [3]: 9 µg/kg
6 | CCOc1ccc(C[C@H]2NC(=O)CC3(CCCCC3)SSC[C@@H](C(=O)N3CCC[C@H]3C(=O)N[C@@H](CCCN=C(N)N)C(=O)NCC(N)=O)NC(=O)[C@H](CC(N)=O)NC(=O)[C@H](C(C)C)NC(=O)[C@H](Cc3ccccc3)NC2=O)cc1 | – | ED300 [3]: 11 µg/kg
7 | CCOc1ccc(C[C@@H]2NC(=O)CC3(CCCCC3)SSC[C@H](C(=O)N[C@@H](CCCCN)C(N)=O)NC(=O)[C@@H](CCN)NC(=O)[C@H](C(C)C)NC(=O)[C@@H](Cc3ccccc3)NC2=O)cc1 | 26 | –
